From ChEMBL document CHEMBL1142995, “Probing the pharmacophore of ginkgolides as glycine receptor antagonists” (J Med Chem, 2007) come the findings set out here.

What all share (format): cell-based
Test [1] has as its target T1, Glycine receptor subunit alpha-1 (Homo sapiens, UniProt P23415).
T1 sequence (P23415 whole entry): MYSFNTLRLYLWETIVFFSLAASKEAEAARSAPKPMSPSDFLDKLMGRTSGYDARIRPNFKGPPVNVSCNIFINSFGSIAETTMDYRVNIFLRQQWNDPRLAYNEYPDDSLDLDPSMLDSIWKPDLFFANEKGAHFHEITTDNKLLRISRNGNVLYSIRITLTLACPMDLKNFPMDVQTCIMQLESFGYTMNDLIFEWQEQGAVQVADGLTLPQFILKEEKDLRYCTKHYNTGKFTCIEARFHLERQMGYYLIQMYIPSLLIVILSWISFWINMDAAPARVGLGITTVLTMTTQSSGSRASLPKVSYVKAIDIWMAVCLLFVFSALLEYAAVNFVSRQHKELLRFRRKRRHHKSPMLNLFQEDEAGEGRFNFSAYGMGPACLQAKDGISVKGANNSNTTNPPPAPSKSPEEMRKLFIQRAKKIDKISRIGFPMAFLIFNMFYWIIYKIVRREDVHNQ
Nature of the test: Activity at human alpha-1GlyR expressed in HEK293 cells by FMP assay. The essentials:
(§1)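 Stable HEK293 lines (α1: G418; α1β: G418 + hygromycin B; α2: hygromycin B) plated on poly-D-lysine 16-24 h. Loaded with FMP dye in HBSS/20 mM HEPES pH 7.4, antagonist present, 30 min at 37 °C. Fluorescence ex 530/em 560 nm read up to 1 min after glycine: 200 µM (α1, α1β) or 500 µM (α2). Duplicates, ≥3 experiments; IC50 from maximal responses.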

Test [2] addresses T2, Glycine receptor subunit alpha-2 (Homo sapiens, UniProt P23416).
T2 sequence (P23416 whole entry): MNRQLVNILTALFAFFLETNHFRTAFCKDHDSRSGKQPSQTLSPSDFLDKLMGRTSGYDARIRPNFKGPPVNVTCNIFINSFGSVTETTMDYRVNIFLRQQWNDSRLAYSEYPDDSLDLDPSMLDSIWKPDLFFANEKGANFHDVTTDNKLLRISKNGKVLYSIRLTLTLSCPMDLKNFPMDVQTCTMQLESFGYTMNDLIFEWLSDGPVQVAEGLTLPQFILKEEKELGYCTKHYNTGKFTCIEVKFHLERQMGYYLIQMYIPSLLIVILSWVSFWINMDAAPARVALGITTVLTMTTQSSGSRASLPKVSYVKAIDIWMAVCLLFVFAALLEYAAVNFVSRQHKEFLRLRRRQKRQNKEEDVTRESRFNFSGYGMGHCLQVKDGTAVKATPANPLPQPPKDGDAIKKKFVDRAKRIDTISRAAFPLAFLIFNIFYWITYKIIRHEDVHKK
Nature of the test: Activity at human alpha-2GlyR expressed in HEK293 cells by FMP assay. The essentials:
as §1

Test [3] addresses T1, Glycine receptor subunit alpha-1. Nature of the test: Activity at human alpha-1-beta-GlyR expressed in HEK293 cells by FMP assay. The essentials:
as §1

Test [4] shares this target. Kind of test: Activity at human alpha-1GlyR expressed in HEK293 cells assessed as inhibition of 300 uM glycine-induced current by whole-cell patch clamp experiment.

pIC50: −log10 of the molar value.

On to `COC(=O)/C(C)=C1\CC[C@@]23C4C[C@@H](C(C)(C)C)C25C(OC(=O)[C@@H]5O)O[C@]13C(=O)O4` (stereo not given in full), for which the pIC50 in test [1], in test [2] and in test [3] was below 4.00 throughout.

On to `C[C@@H]1C(=O)O[C@H]2[C@H](O)[C@]34[C@@H]5C(=O)O[C@@]3(O[C@@H]3OC(=O)[C@H](O)[C@@]34[C@H](C(C)(C)C)[C@@H]5Cl)[C@@]12O`, for which the pIC50 in test [1] is 5.12; in test [2], 4.89; in test [3] it was 5.49.

On to `C[C@@H]1C(=O)O[C@H]2C[C@@]34C5C[C@@H](C(C)(C)C)C3C(=O)O[C@]4(C(=O)O5)[C@]21O` (stereo not given in full), for which the pIC50 in test [1], in test [2] and in test [3] was below 4.00 in each case.

As for `CO[C@H]1C(=O)O[C@H]2O[C@@]34OC(=O)[C@@H]5[C@H](O)[C@@H](C(C)(C)C)[C@@]21[C@@]53[C@@H](O)[C@@H]1OC(=O)[C@@H](C)[C@@]14O`, the values for the pIC50 in test [1], in test [2] and in test [3] were 5.01, 5.11 and 5.28, respectively.

Regarding `COC1C[C@]23C4C[C@@H](C(C)(C)C)C25C(OC(=O)[C@@H]5OC(C)=O)O[C@@]3(C(=O)O1)C(=O)O4` (stereo not given in full), the pIC50 in test [1], in test [2] and in test [3] was below 4.00 throughout.

As for `CN[C@@H]1C2OC(=O)[C@]34OC5OC(=O)[C@H](O)C5([C@@H]1C(C)(C)C)[C@@]23[C@@H](O)[C@@H]1OC(=O)[C@@H](C)[C@@]14O` (stereo not given in full), the pIC50 in test [1], in test [2] and in test [3] was below 4.00 in each case.

On to `COC1C[C@@]23C4C[C@@H](C(C)(C)C)C25C(OC(=O)[C@@H]5OC)O[C@@]3(C(=O)O1)C(=O)O4` (stereo not given in full), for which the pIC50 in test [1], in test [2] and in test [3] was below 4.00 in each case.

In the case of `C[C@@H]1C(=O)O[C@H]2[C@H](O)[C@]34C5OC(=O)[C@@]3(OC3OC(=O)[C@H](O)C34[C@H](C(C)(C)C)C5=O)[C@@]12O` (stereo not given in full), the pIC50 in test [1], in test [2] and in test [3] was below 4.00 each time.

Take `COC(=O)[C@H](OC)C12C(OC)O[C@@]34C(=O)OC(C[C@H]1C(C)(C)C)[C@]23C[C@@H]1OC(=O)[C@@H](C)[C@@]14O` (stereo not given in full): the pIC50 in test [1], in test [2] and in test [3] was below 4.00 in each case.

With `C[C@@H]1CO[C@H]2C[C@@]34C5C[C@@H](C(C)(C)C)C36C(OC[C@@H]6O)O[C@]4(CO5)[C@@]12O` (stereo not given in full), the pIC50 in test [1], in test [2] and in test [3] was below 4.00 each time.

Regarding `C[C@@H]1CO[C@H]2C[C@@]34C5C[C@@H](C(C)(C)C)C36C(OC[C@@H]6O)O[C@]4(C(=O)O5)[C@@]12O` (stereo not given in full), the pIC50 in test [1], in test [2] and in test [3] was below 4.00 each time.

`COC(=O)C(C)[C@H]1CC[C@@]23C4C[C@@H](C(C)(C)C)C25C(OC(=O)[C@@H]5O)O[C@]13C(=O)O4` (stereo not given in full): the pIC50 in test [1], in test [2] and in test [3] was below 4.00 throughout.

As for `CC(C)(C)[C@@H]1CC2OC(=O)C34OC5OC(=O)[C@H](O)C51[C@@]23CC1OC(=O)[C@](C)(O)[C@@]14O` (stereo not given in full), the negative-log IC50 (pIC50) in test [1], in test [2] and in test [3] was below 4.00 in each case.

For the compound `CC(=O)O[C@@H]1C2OC(=O)[C@]34OC5OC(=O)[C@H](O)C5([C@@H]1C(C)(C)C)[C@@]23[C@@H](O)[C@@H]1OC(=O)[C@@H](C)[C@@]14O` (stereo not given in full), the pIC50 in test [1], in test [2] and in test [3] was below 4.00 in each case.

Take `CCN[C@@H]1C2OC(=O)[C@]34OC5OC(=O)[C@H](O)C5([C@@H]1C(C)(C)C)[C@@]23[C@@H](O)[C@@H]1OC(=O)[C@@H](C)[C@@]14O` (stereo not given in full): the pIC50 in test [1], in test [2] and in test [3] was below 4.00 in each case.

As to `C[C@@H]1C(=O)O[C@H]2C[C@]34C5OC(=O)[C@]3(OC(O)C4[C@H](C(C)(C)C)[C@H]5O)[C@]21O` (stereo not given in full), the pIC50 in test [1], in test [2] and in test [3] was below 4.00 each time.

Turning to `C[C@@H]1C(=O)O[C@H]2[C@H](O)[C@]34C5OC(=O)[C@@]3(OC3OC(=O)[C@H](O)C34[C@H](C(C)(C)C)[C@@H]5O)[C@@]12O` (stereo not given in full), the pIC50 in test [1], in test [2] and in test [3] was below 4.00 in each case.

Turning to `C[C@@H]1C(=O)O[C@H]2[C@H](O)[C@]34[C@@H]5C(=O)O[C@@]3(O[C@@H]3OC(=O)[C@H](O)[C@@]34[C@H](C(C)(C)C)[C@@H]5N=[N+]=[N-])[C@@]12O`, the negative logarithm of the IC50 (pIC50) in test [1] was 4.77; in test [2] it was 4.54; in test [3], 5.13.

As for `C[C@@H]1C(=O)O[C@H]2C[C@@]34C5C[C@@H](C(C)(C)C)C36C(=O)C(=O)OC6O[C@]4(C(=O)O5)[C@]21O` (stereo not given in full), the pIC50 in test [1], in test [2] and in test [3] was below 4.00 each time.

Turning to `C[C@@H]1CO[C@@H]2C[C@@]34C5C[C@@H](C(C)(C)C)C36C(OC(=O)[C@@H]6O)O[C@]4(C(=O)O5)[C@@]12O` (stereo not given in full), the pIC50 in test [1], in test [2] and in test [3] was below 4.00 in each case.

Take `C[C@@H]1C(=O)O[C@H]2[C@H](O)[C@@]34C5OC(=O)[C@@]3(OC3OC(=O)[C@H](O)C34[C@H](C(C)(C)C)[C@H]5OS(=O)(=O)C(F)(F)F)[C@@]12O` (stereo not given in full): the pIC50 in test [1], in test [2] and in test [3] was below 4.00 each time.

In the case of `C[C@@H]1C(=O)O[C@H]2[C@H](O)[C@]34C5OC(=O)[C@@]3(OC3OC(=O)[C@H](O)C34[C@H](C(C)(C)C)[C@@H]5OC(=O)Cc3ccccc3)[C@@]12O` (stereo not given in full), the pIC50 in test [1], in test [2] and in test [3] was below 4.00 throughout.

In the case of `C[C@@H]1C(=O)OC2[C@@H]3OCO[C@H]4C(=O)OC5OC6(C(=O)OC7C[C@@H](C(C)(C)C)C54[C@]736)[C@]21O` (stereo not given in full), the pIC50 is 4.92 in test [1], 4.92 in test [2] and 5.05 in test [3].

Turning to `CC(=O)O[C@H]1C(=O)OC2O[C@@]34C(=O)OC5C[C@@H](C(C)(C)C)C21[C@@]53C[C@@H]1OC(=O)[C@H](C)[C@@H]14` (stereo not given in full), the pIC50 in test [1], in test [2] and in test [3] was below 4.00 each time.

Turning to `CC1=C2C(=C[C@]34C5OC(=O)[C@@]23OC2OC(=O)[C@H](O)C24[C@H](C(C)(C)C)[C@H]5O)OC1=O` (stereo not given in full), the pIC50 in test [1], in test [2] and in test [3] was below 4.00 throughout.

Take `C[C@@H]1C(=O)O[C@H]2[C@H](O)[C@]34[C@@H]5C(=O)O[C@@]3(O[C@@H]3OC(=O)[C@H](O)[C@@]34[C@H](C(C)(C)C)[C@@H]5F)[C@@]12O`: the pIC50 in test [1] is 5.14; in test [2] it was 5.34; in test [3], 5.49.

Turning to `CC1=C2[C@H](C[C@]34[C@H]5C[C@@H](C(C)(C)C)[C@]36[C@@H](OC(=O)[C@@H]6O)O[C@]24OC5=O)OC1=O` [3,14-DIDEHYDROGINKGOLIDE A], the pIC50 in test [1] is 5.21; in test [2], 5.02; in test [3] it was 5.51.

In the case of `CC(=O)O[C@H]1C(=O)OC2O[C@@]34C(=O)OC5C[C@@H](C(C)(C)C)C21[C@@]53C[C@@H]1OC(=O)[C@@H](C)[C@@]14O` (stereo not given in full) [10-ACETOXY-GINKGOLIDE B], the pIC50 in test [1], in test [2] and in test [3] was below 4.00 throughout.

As to `COCO[C@H]1C(=O)O[C@H]2O[C@@]34OC(=O)[C@@H]5C[C@@H](C(C)(C)C)[C@@]21[C@]53C[C@@H]1OC(=O)[C@@H](C)[C@@]14O` [10-METHOXYMETHYLOXY-GINKGOLIDE A], the pIC50 in test [1], in test [2] and in test [3] was below 4.00 throughout.

On to `C[C@@H]1C(=O)O[C@H]2C[C@@]34[C@H]5C[C@@H](C(C)(C)C)[C@]36[C@@H](OC(=O)[C@@H]6O)O[C@@]4(C(=O)O5)[C@]21O` [GINKGOLIDE A], for which the pIC50 in test [1] is 5.72; in test [4], 5.42; in test [2], 5.68; in test [3] it was 6.16.

In the case of `C[C@@H]1C(=O)O[C@H]2C[C@@]34O[C@@H]5OC(=O)[C@H](O)[C@@]56[C@H](C(C)(C)C)[C@H](O)C(OC3=O)[C@]64[C@]21O` (stereo not given in full) [GINKGOLIDE J], the pIC50 in test [1] was 5.15; in test [4], 5.19; in test [2], 4.92; in test [3] it was 5.38.
